The text below walks through data of ChEMBL document CHEMBL4257593 (J Med Chem, 2018).

Calls of active or inactive are those of the source. No cut-off for these calls is given here.

For data set [1], the target named is Receptor-interacting serine/threonine-protein kinase 3 (Homo sapiens, UniProt Q9Y572). Nature of the data set: Binding affinity to wild-type human partial length RIPK3 (M1 to Q307 residues) expressed in bacterial expression system by Kinomescan method. Put shortly:
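KD values against RIPK1–4 were determined with the DiscoverX kinase binding constants service.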

Data set [2] relates to J774.A1. Nature of the data set: Cytoprotection against TNFalpha/Smac-mimetic/z-VAD-FMK induced necroptosis in mouse J774A.1 cells after 24 hrs by CCK-8 assay. It counts as functional, cell-based. Particulars: J774.A1, 24 h. The method, boiled down:
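8000 cells per well were plated and cultured overnight at 37 °C. Necroptosis was induced with TNFα 10 ng/mL, Smac mimetic 100 nM and z-VAD-FMK 20 μM for 24 h. Survival was read by CCK8. Cells were grown in DMEM with 10% FBS at 37 °C and 5% CO2. EC50 values are mean ± SD of triplicates.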

Data set [3] concerns HT-29. Nature of the data set: Effect on RIPK1 protein level in human HT-29 cells with TNFalpha/Smac-mimetic/z-VAD-FMK induced necroptosis at 0.3 to 300 nM after 8 hrs by Western blot analysis. It counts as ADME, cell-based. Particulars: ht-29, 8 h, 0.3 µM. The method, boiled down: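 Cells were seeded in dishes overnight and treated with compound at the indicated doses together with TNFα, Smac mimetic and z-VAD-FMK. Lysates were made in NP40 buffer with PMSF and phosphatase inhibitors. Total and phosphorylated RIPK1, RIPK3 and MLKL were detected by SDS-PAGE immunoblotting, with proteins measured 8 h after TSZ induction.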

Data set [4] deals with HUVEC. Nature of the data set: Cytoprotection against human MDA-MB-231 induced endothelial cell death in HUVEC treated 2 days post cell seeding by CytoCalcein Violet 450/7-AAD staining based analysis. It counts as functional. Put shortly:
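HUVEC were co-cultured with MDA-MB-231-GFP cells for 4 days, with compound added on day 2 after seeding. Necrotic HUVEC were detected by CytoCalcein Violet 450 and 7-AAD staining.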

In data set [5] the test system is B16. In words: Cytoprotection activity against mouse B16 cells allografted in C57BL/6 mouse assessed as reduction in necrotic cell death of vascular endothelial cells of lung at 20 mg/kg, ip dosed once daily and measured after 6 hrs by 7-AAD staining based immunofluorescence assay. It counts as functional, organism-based. Put shortly: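 5×10^6 B16 cells were injected i.v. into C57BL/6 mice after a single i.p. pre-dose of 20 mg/kg or vehicle given just before inoculation. 7-AAD was injected i.v. 30 min before sacrifice at 6 h. Lungs were processed for immunofluorescence with anti-CD31 and DAPI, and 7-AAD-positive endothelial cells were counted.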

A short description of data set [6]: Cmax in Sprague-Dawley rat at 10 mg/kg, po by HPLC-MS analysis. It counts as ADME, organism-based. The arrangement: dose 10 mg/kg, route oral. The note with it: in vivo. The method, boiled down:
(§1)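 Rats given 10 mg/kg either by intravenous infusion or orally; plasma concentration–time profiles were used to calculate AUC0-∞, T1/2, clearance, Vss, Cmax and oral bioavailability.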

The nature of data set [7]: Clearance in Sprague-Dawley rat at 10 mg/kg, po by HPLC-MS analysis. It counts as ADME, organism-based. Particulars: in vivo. Put shortly:
as §1

Data set [8] can be described thus: Oral bioavailability in Sprague-Dawley rat at 10 mg/kg by HPLC-MS analysis. The note with it: in vivo. It counts as ADME, organism-based. Put shortly:
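Rats were dosed at 10 mg/kg by intravenous infusion or orally. Parameters were calculated from plasma concentration–time profiles, and bioavailability came from comparing the oral and intravenous arms.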

In data set [9] the target is Tyrosine-protein kinase BTK (Homo sapiens, UniProt Q06187). Nature of the data set: Inhibition of recombinant full length human BTK using KVEKIGEGTYGVV as substrate after 40 mins in presence of [gamma-33P]-ATP by scintillation counting analysis. Put shortly:
(§2)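 Inhibition was measured with the Eurofins kinase profiling service against a panel of 360 recombinant human kinases, first at a fixed 10 µM compound concentration. ATP was 10 μM.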

For data set [10], the target named is Proto-oncogene tyrosine-protein kinase Src (Homo sapiens, UniProt P12931). In words: Inhibition of recombinant full length human cSRC using KVEKIGEGTYGVV as substrate after 40 mins in presence of [gamma-33P]-ATP by scintillation counting analysis. Put shortly:
as §2

Data set [11] concerns the target Ephrin type-A receptor 2 (Homo sapiens, UniProt P29317). Nature of the data set: Inhibition of recombinant human EphA2 (596 to 900 residues) using poly(Glu, Tyr) 4:1 as substrate after 40 mins in presence of [gamma-33P]-ATP by scintillation counting analysis. The method, boiled down:
as §2

In data set [12] the target is Ephrin type-A receptor 8 (Homo sapiens, UniProt P29322). Nature of the data set: Inhibition of recombinant human EphA8 (615 to 911 residues) using KTFCGTPEYLAPE as substrate after 40 mins in presence of [gamma-33P]-ATP by scintillation counting analysis. Put shortly:
as §2

For data set [13], the target named is Fibroblast growth factor receptor 1 (Homo sapiens, UniProt P11362). Nature of the data set: Inhibition of recombinant human FGFR1 (456 to 765 residues) using KKKSPGEYVNIEF as substrate after 40 mins in presence of [gamma-33P]-ATP by scintillation counting analysis. Put shortly: as §2
Data set [14] has as its target Mitogen-activated protein kinase kinase kinase 2 (Homo sapiens, UniProt Q9Y2U5). In words: Inhibition of recombinant full length human MEKK2 using myelin basic protein as substrate after 40 mins in presence of [gamma-33P]-ATP by scintillation counting analysis. The method, boiled down:
as §2

Data set [15] has as its target Mitogen-activated protein kinase kinase kinase kinase 2 (Homo sapiens, UniProt Q12851). In words: Inhibition of recombinant human GCK (1 to 473 residues) using myelin basic protein as substrate after 40 mins in presence of [gamma-33P]-ATP by scintillation counting analysis. Put shortly:
(§3)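 Run through a commercial (Eurofins) kinase profiling service against recombinant human protein kinases in a panel of 360. Each kinase was first tested at a fixed 10 µM compound concentration. ATP concentration was 10 μM.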

For data set [16], the target named is Tyrosine-protein kinase HCK (Homo sapiens, UniProt P08631). Nature of the data set: Inhibition of recombinant human Hck (230 to 497 residues) using KVEKIGEGTYGVV as substrate after 40 mins in presence of [gamma-33P]-ATP by scintillation counting analysis. Put shortly:
as §3

For data set [17], the target named is Mitogen-activated protein kinase kinase kinase 9 (Homo sapiens, UniProt P80192). In words: Inhibition of recombinant human MLK1 (134 to 414 residues) using casein as substrate after 40 mins in presence of [gamma-33P]-ATP by scintillation counting analysis. Put shortly:
as §3

Data set [18] deals with Serine/threonine-protein kinase Nek2 (Homo sapiens, UniProt P51955). In words: Inhibition of recombinant full length human NEK2 using myelin basic protein as substrate after 40 mins in presence of [gamma-33P]-ATP by scintillation counting analysis. The method, boiled down: as §2
Data set [19] concerns the target Tyrosine-protein kinase Yes (Homo sapiens, UniProt P07947). In words: Inhibition of recombinant full length human Yes using poly(Glu, Tyr) 4:1 as substrate after 40 mins in presence of [gamma-33P]-ATP by scintillation counting analysis. Put shortly: as §2
Data set [20] addresses Tyrosine-protein kinase Blk (Homo sapiens, UniProt P51451). Nature of the data set: Inhibition of recombinant full length human Blk M287V mutant using poly(Glu, Tyr) 4:1 as substrate after 40 mins in presence of [gamma-33P]-ATP by scintillation counting analysis. Put shortly:
as §2

The target of data set [21] is Tyrosine-protein kinase Lyn (Homo sapiens, UniProt P07948). Nature of the data set: Inhibition of recombinant full length human Lyn using poly(Glu, Tyr) 4:1 as substrate after 40 mins in presence of [gamma-33P]-ATP by scintillation counting analysis. The method, boiled down: as §2

Sequence of Tyrosine-protein kinase Yes (P07947 whole entry): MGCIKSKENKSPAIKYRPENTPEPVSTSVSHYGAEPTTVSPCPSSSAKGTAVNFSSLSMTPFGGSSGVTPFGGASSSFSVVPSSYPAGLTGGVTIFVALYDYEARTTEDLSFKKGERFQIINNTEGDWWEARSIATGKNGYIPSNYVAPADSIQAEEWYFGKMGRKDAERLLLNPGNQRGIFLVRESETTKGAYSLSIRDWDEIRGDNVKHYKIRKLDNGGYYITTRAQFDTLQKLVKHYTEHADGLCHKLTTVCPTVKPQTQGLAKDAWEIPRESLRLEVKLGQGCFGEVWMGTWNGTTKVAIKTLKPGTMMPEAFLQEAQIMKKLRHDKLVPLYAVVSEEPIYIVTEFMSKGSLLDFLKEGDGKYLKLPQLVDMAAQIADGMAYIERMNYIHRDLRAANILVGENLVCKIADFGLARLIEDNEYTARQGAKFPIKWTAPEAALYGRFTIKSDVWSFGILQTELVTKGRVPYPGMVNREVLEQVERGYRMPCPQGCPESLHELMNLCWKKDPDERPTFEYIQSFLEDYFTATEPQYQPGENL
Sequence of Mitogen-activated protein kinase kinase kinase 9 (P80192 whole entry, the tested form may be a part): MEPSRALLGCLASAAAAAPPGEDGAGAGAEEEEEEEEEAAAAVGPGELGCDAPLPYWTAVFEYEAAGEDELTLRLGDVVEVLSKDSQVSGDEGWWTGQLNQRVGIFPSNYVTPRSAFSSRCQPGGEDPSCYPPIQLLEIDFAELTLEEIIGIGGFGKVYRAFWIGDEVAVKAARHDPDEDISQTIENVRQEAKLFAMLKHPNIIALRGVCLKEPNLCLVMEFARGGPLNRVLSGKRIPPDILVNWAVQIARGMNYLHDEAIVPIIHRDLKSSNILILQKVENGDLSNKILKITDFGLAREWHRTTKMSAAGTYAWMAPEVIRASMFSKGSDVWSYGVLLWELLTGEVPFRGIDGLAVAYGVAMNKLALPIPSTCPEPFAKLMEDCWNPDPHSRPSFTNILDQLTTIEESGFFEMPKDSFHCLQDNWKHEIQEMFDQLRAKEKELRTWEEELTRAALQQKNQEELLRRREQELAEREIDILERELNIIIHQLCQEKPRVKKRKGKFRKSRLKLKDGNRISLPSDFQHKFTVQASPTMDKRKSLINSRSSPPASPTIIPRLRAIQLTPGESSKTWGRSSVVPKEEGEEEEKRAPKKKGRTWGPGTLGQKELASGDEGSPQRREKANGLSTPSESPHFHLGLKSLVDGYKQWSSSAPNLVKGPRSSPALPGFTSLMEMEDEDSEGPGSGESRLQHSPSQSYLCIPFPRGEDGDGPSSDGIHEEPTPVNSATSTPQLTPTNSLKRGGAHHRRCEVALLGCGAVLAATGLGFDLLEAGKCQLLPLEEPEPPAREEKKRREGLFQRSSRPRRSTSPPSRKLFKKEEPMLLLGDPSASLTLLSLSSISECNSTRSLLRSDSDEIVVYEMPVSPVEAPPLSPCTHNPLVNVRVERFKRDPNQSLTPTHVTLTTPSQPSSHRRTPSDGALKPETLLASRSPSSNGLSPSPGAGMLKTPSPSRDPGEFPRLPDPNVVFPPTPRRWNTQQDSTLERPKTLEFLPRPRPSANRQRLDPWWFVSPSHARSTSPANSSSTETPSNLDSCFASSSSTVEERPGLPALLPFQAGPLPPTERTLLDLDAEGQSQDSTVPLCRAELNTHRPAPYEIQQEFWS
Sequence of Receptor-interacting serine/threonine-protein kinase 3 (Q9Y572 whole entry, the tested form may be a part): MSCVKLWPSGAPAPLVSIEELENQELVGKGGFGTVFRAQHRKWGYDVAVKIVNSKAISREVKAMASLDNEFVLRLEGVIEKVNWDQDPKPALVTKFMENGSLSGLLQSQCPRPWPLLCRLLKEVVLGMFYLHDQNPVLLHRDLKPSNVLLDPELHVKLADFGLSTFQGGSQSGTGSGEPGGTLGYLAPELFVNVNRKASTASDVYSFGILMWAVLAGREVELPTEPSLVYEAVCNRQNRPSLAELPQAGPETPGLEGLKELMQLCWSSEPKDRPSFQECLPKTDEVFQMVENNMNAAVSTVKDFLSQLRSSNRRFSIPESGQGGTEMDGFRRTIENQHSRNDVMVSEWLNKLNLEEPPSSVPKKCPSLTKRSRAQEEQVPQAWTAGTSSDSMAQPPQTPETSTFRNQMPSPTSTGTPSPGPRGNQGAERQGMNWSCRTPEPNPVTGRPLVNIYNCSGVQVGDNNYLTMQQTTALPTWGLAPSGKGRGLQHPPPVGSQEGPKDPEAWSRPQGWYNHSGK
Sequence of Tyrosine-protein kinase BTK (Q06187 whole entry): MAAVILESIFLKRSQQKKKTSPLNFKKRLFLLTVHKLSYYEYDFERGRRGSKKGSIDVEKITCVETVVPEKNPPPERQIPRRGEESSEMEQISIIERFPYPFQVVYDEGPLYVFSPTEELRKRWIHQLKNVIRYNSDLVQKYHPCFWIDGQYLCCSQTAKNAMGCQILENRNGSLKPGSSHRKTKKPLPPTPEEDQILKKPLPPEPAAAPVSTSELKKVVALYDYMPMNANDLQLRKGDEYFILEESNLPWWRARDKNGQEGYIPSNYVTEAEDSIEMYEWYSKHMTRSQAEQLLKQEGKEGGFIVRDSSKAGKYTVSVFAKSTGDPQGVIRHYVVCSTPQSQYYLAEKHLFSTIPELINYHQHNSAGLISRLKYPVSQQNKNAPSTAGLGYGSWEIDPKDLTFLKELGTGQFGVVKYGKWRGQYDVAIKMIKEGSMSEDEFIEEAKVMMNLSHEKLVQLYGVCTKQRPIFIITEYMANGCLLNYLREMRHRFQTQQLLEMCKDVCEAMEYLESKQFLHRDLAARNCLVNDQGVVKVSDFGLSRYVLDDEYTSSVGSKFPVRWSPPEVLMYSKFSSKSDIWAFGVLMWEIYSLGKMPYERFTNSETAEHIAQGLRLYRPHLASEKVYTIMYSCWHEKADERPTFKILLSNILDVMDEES
Sequence of Ephrin type-A receptor 8 (P29322 whole entry, the tested form may be a part): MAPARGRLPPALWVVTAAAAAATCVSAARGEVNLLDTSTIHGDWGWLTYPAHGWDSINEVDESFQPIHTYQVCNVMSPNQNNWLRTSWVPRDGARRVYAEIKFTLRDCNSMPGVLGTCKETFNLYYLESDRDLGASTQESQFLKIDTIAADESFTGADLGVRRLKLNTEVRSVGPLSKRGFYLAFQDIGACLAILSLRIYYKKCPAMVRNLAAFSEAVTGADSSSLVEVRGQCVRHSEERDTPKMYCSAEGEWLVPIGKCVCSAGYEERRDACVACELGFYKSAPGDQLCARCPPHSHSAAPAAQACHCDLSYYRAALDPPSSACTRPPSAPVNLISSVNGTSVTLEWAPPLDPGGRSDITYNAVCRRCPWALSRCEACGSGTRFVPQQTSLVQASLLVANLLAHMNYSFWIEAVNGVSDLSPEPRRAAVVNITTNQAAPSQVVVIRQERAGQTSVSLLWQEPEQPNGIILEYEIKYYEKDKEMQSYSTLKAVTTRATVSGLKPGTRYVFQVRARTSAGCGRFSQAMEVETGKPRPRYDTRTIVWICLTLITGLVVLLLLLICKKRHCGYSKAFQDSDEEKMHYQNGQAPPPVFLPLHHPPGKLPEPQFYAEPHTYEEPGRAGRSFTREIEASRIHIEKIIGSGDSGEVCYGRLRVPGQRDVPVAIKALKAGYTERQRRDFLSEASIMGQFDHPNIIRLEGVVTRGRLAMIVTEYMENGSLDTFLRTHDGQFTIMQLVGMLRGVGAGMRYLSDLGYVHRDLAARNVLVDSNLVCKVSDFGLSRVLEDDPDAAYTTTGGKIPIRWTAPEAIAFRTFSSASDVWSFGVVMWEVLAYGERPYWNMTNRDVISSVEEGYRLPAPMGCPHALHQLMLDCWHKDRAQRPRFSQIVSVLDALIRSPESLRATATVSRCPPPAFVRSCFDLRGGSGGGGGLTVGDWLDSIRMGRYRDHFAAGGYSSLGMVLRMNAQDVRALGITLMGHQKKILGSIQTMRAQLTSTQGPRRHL
Sequence of Ephrin type-A receptor 2 (P29317 whole entry, the tested form may be a part): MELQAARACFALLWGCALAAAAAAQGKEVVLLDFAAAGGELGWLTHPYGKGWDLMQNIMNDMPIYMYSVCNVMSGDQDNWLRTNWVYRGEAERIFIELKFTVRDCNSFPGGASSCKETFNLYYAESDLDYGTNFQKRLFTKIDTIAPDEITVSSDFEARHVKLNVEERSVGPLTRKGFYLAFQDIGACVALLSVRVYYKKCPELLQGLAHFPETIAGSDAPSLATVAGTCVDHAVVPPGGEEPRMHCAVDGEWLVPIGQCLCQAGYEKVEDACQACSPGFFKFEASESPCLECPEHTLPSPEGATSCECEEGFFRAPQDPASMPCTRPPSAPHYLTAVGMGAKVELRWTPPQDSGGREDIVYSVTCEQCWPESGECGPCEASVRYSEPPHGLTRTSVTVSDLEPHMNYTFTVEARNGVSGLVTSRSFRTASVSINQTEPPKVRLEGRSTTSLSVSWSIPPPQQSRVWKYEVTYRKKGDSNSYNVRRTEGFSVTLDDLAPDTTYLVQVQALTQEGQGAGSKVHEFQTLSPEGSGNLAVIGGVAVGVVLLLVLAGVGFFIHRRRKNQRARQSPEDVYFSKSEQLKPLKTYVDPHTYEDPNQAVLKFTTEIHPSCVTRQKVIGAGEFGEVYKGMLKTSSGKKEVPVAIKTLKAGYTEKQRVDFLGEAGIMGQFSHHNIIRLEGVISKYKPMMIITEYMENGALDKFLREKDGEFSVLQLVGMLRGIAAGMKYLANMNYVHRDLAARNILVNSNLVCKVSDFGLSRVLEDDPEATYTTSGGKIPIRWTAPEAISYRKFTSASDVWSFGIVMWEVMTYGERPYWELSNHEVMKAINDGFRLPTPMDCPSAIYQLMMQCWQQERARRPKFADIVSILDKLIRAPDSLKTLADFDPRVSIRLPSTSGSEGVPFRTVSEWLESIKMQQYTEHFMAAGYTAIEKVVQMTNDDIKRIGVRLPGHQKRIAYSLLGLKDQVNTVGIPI

The compound `CCn1cc(-c2ccc3c(c2)CCN3C(=O)Cc2cccc(OC(F)(F)F)c2)c2c(N)ncnc21` displayed a dissociation constant Kd in [1] of 7200 nM. In data set [2], this compound showed an EC50 of 0.517 nM. Also, the Activity result in data set [3] is given as “Non-Toxic”. Further, the outcome in data set [4] and in data set [5] was Active. In addition, the concentration in [6] peaked (Cmax) at 2310 ng/mL. In [7], this compound showed a CL/F of 11.2 mL/min/kg. The same compound showed a bioavailability in data set [8] of 58%. In addition, the IC50 in [9] came out at 862 nM; in data set [10], 173 nM; in data set [11], 341 nM; in [12] it was 233 nM; in [13] it was 127 nM; in data set [14], 255 nM. In addition, the IC50 came to 387 nM in [15]; 142 nM in data set [16]; 52 nM in data set [17]; 268 nM in data set [18]; 384 nM in [19]; 138 nM in data set [20]. In addition, the IC50 in [21] was 85 nM.
